Reference: ChEMBL document CHEMBL3822452, “Polyphenolic compounds with anti-tumour potential from Corchorus olitorius (L.) Tiliaceae, a Nigerian leaf vegetable” (2016)
Activity calls are given as the source filed them. The calls are words filed in the database; no cut-off is given here.

How the values were obtained:
[1] = system: HeLa; experiment: Cytotoxicity against human HeLa cells assessed as cell viability at 1600 uM after 48 hrs by alamar blue assay relative to control; type: functional; details: read-out: Activity
In short: (§1)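 HeLa cells in MEM with 10% FBS, 1% NEAA, 2 mM glutamine and 1% antibiotic-antimycotic were seeded at 1 x 10^5 cells/ml and grown 24 h at 37°C, 5% CO2. They were exposed 48 h to compound serially diluted in growth medium, in duplicate wells. Alamar Blue was added for 3 h, then 30 min at room temperature, and fluorescence read at ex 544/em 590 nm. Values are % of DMSO-only control, means ± SEM, with ANOVA and Dunnett's test.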

[2] = system: HeLa; experiment: Cytotoxicity against human HeLa cells assessed as cell rounding after 48 hrs by inverted microscopic analysis; type: functional, cell-based
In short: (§2)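 HeLa cultures were treated 48 h with increasing compound concentrations in growth medium, with controls given growth medium only. Bright-field images were then taken on an inverted microscope at x10 and examined for cell loss and rounding of remaining cells.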

[3] = system: HeLa; experiment: Cytotoxicity against human HeLa cells assessed as loss of cells after 48 hrs by inverted microscopic analysis; type: functional, cell-based; in short: as §2
[4] = system: HeLa; experiment: Cytotoxicity against human HeLa cells assessed as cell viability at 800 uM after 48 hrs by alamar blue assay relative to control; type: functional; details: read-out: Activity; in short: as §1
[5] = system: NCI-H460; experiment: Cytotoxicity against human H460 cells assessed as reduction in cell viability after 48 hrs by alamar blue assay; type: functional, cell-based
[6] = system: PC-3; experiment: Cytotoxicity against human PC3 cells assessed as reduction in cell viability after 48 hrs by alamar blue assay; type: functional, cell-based

Row | SMILES | viability at 1600 µM [1] | Activity [2] | Activity [3] | viability at 800 µM [4] | Activity [5] | Activity [6]
1 | COc1cc(/C=C/C(=O)OC(=O)/C=C/c2ccc(O)c(OC)c2)ccc1O | 5.3% | Dose-dependent effect | Dose-dependent effect | 22.3% | inactive | inactive
2 | COC(=O)[C@@]1(OC(=O)/C=C/c2ccc(O)c(O)c2)C[C@@H](O)[C@@H](OC(=O)/C=C/c2ccc(O)c(O)c2)[C@H](OC(=O)/C=C/c2ccc(O)c(O)c2)C1 | 19.6% | Dose-dependent effect | Dose-dependent effect | 71% | inactive | inactive
